Laboratory results as given in publication PMC7194111 (Virology, 2020).
Read-outs that look alike come from different tables or passages of the source.

Legend:
[1] = Cytotoxicity measurement; assay type: cell-based; conditions: African green monkey, Vero cells
Procedure, shortened: (§1)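 Cells seeded at 6 × 10^3/well and exposed to a range of test compound concentrations (DMSO stock diluted in medium) for 48 h; controls received equal-volume DMSO. 10% CCK8 reagent added for 1 h, then absorbance read at 450 nm. CC50 taken as the concentration lowering viability by 50%.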

[2] = Cytotoxicity measurement; assay type: cell-based; conditions: human, A549 cells
Procedure, shortened: as §1

[3] = Cytotoxicity measurement; assay type: cell-based; conditions: human, Huh7 cells
Procedure, shortened: as §1

[4] = system: ZIKV; assay: Anti-ZIKV assay; assay type: cell-based, Zika virus; conditions: for EC50: Zika virus
Procedure, shortened: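 Cells seeded at 2 × 10^5/well and pretreated 2 h with serial dilutions of test compound (DMSO stock diluted in medium). Infected with ZIKV (Asian strain KU963796) at MOI 0.1 for 2 h, then incubated to 48 hpi at 37 °C, 5% CO2 in DMEM. Cellular vRNA measured by SYBR Green qRT-PCR using the 2^-ΔΔCT method normalized to GAPDH. EC50 is the concentration reducing viral yield by 50%.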

[5] = system: ZIKV; conditions: ref Adcock et al., 2017; cited from earlier work
[6] = system: ZIKV; assay: Plaque forming assay; assay type: cell-based, Zika virus
Procedure, shortened: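 Supernatants from ZIKV-infected, compound-treated cultures were put on overnight Vero monolayers (2 × 10^5 cells/well) for 2 h at 37 °C. Inoculum replaced with plaque medium containing 1% methylcellulose. After 7 days, cells fixed and stained with 4% formaldehyde and 0.5% crystal violet.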

[7] = system: ZIKV; assay: Viral protein by western blotting and immunofluorescence in Vero cells; assay type: cell-based, Zika virus
Procedure, shortened: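 Vero cells infected with ZIKV at MOI 0.1 and treated with test compound or DMSO. At 48 hpi: fixed in 4% paraformaldehyde (15 min), permeabilized with 0.2% Triton X-100 (5 min), blocked in 5% BSA (30 min). Stained overnight at 4 °C with pan-flavivirus envelope mAb 4G2, then fluorescent secondary for 30 min at RT. Nuclei stained with DAPI; imaged by confocal microscopy.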

[8] = system: ZIKV; assay: Time-of-addition assay; assay type: cell-based, Zika virus; conditions: 1 μM, added between -2 and 10 hpi, Vero cells, read at 48 hpi
[9] = system: ZIKV; assay: Time-of-removal assay; assay type: cell-based, Zika virus
Procedure, shortened: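 ZIKV-infected Vero cells received 1 μM test compound or DMSO at 6 hpi, with vRNA sampled every 3 h up to 24 hpi. Alternatively, treatment started at 24 hpi, with sampling every 6 h for a further 12 h. vRNA by SYBR Green qRT-PCR normalized to GAPDH. E and NS5 protein by western blot of cell lysates (SDS-PAGE, PVDF, overnight primary antibody at 4 °C, ECL), with GAPDH detected.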

[10] = system: ZIKV; assay: ZIKV strand specific RNA by qRT-PCR; assay type: cell-based; conditions: Zika virus, Vero
[11] = biological target: ZIKV NS5 RdRp (Zika virus, UniProt A0A024B7W1); assay: In vitro RNA polymerase assay; assay type: biochemical; conditions: recombinant ZIKV NS5, serial dilutions
[12] = system: ZIKV; assay: Lethal ZIKV challenge in AG6 mice; assay type: in vivo
Procedure, shortened: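 AG6 mice aged 4–5 weeks (13–15 g, n = 6/group) were infected with 3.3 × 10^6 PFU ZIKV via footpad. Dosed intragastrically at 1, 5 or 10 mg/kg (DMSO stock in 0.5% carboxymethyl cellulose) or vehicle for 14 days. Survival and body weight tracked to 14 dpi. Retro-orbital blood at 1, 3, 7 dpi: vRNA copies by qRT-PCR against a standard curve. Brain/liver vRNA by RT-qPCR; H&E histology. One-way ANOVA with Dunnett's test.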

[13] = 1 μM added at 6 hpi, after 24 h of viral infection, western blot intensity

ZIKV NS5 RdRp, sequence (A0A024B7W1 2521-3423 limits assumed): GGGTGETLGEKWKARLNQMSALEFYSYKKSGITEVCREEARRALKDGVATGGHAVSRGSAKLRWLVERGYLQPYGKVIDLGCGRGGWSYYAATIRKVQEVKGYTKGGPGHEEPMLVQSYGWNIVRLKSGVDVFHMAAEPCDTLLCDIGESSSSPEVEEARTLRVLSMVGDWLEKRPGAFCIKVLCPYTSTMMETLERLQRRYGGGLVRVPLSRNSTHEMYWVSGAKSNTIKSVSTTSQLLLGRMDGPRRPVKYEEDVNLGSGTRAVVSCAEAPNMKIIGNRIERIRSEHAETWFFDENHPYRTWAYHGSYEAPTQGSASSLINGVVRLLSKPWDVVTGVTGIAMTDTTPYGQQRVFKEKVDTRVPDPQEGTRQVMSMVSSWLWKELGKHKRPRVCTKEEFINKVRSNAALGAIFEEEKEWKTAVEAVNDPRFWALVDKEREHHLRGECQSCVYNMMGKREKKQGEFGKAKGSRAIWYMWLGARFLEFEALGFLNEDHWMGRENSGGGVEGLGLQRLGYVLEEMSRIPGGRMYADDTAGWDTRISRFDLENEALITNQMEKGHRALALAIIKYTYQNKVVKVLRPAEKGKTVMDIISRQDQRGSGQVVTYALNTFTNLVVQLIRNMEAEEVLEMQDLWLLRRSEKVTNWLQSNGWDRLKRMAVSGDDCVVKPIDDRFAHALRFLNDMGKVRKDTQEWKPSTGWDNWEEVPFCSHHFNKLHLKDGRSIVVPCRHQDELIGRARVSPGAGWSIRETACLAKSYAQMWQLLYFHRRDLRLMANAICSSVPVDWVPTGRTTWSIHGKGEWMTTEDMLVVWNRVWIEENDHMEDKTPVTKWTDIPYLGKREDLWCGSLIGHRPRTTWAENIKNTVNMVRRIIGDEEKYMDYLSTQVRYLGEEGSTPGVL

Question: For `Cc1c(-c2ccc(-c3ccccc3F)cc2)nc2ccc(F)cc2c1C(=O)O` [Brequinar, reference compound], which CC50 at 48 h [1] is on record?
Answer: The CC50 at 48 h was over 50000 nM.

Question: And the CC50 at 48 h [2]?
Answer: The CC50 at 48 h was over 50000 nM.

Question: What about the CC50 at 48 h [3] of the same compound?
Answer: The CC50 at 48 h was over 50000 nM.

Question: What about the “SI (selectivity index)” value ([4]; A549 cells) of the same compound?
Answer: Its value is over 1086.

Question: And the “SI (selectivity index)” value ([4]; Huh7 cells)?
Answer: Its value is over 8333.

Question: And the “SI (selectivity index)” value ([4]; Vero cells)?
Answer: The value was over 2272.

Question: What about the EC50 ([4]; A549) of the same compound?
Answer: The EC50 was 46 nM.

Question: And the EC50 ([4]; Huh-7)?
Answer: The EC50 was 6 nM.

Question: What about the EC50 ([4]; Vero) of the same compound?
Answer: The EC50 was 22 nM.

Question: What about the EC50 [5] of the same compound?
Answer: The EC50 was 80 nM.

Question: For `O[C@H]1[C@H]2c3cc4c(cc3CN3CCC(=C[C@@H]1O)[C@H]23)OCO4` [Lycorine], which CC50 at 48 h [1] is on record?
Answer: Its CC50 at 48 h is 21000 nM.

Question: What about the CC50 at 48 h [2] of the same compound?
Answer: The CC50 at 48 h was 4290 nM.

Question: And the CC50 at 48 h [3]?
Answer: Its CC50 at 48 h is 4400 nM.

Question: And the “SI (selectivity index)” value ([4]; A549 cells)?
Answer: Its value is 19.5.

Question: What about the “SI (selectivity index)” value ([4]; Huh7 cells) of the same compound?
Answer: The value was 20.

Question: What about the “SI (selectivity index)” value ([4]; Vero cells) of the same compound?
Answer: Its value is 54.

Question: And the EC50 ([4]; A549)?
Answer: The EC50 was 220 nM.

Question: What about the EC50 ([4]; Huh-7) of the same compound?
Answer: Its EC50 is 220 nM.

Question: What about the EC50 ([4]; Vero) of the same compound?
Answer: The EC50 was 390 nM.

Question: What about the “Inhibition of plaque formation” value ([6]; 0.5 μM) of the same compound?
Answer: Its value is “partially”.

Question: And the “Inhibition of plaque formation” value ([6]; 5 μM)?
Answer: Its value is “completely”.

Question: And the “ZIKV protein (western blotting)” value ([7]; 0.01 to 10 μM)?
Answer: Its value is “dose-dependent reduction in the ZIKV protein”.

Question: And the “ZIKV envelope biosynthesis (immunofluorescence)” value ([7]; 48 hpi)?
Answer: Its value is “significantly reduced”.

Question: What about the “vRNA and viral progeny particle load, time-of-addition” value [8] of the same compound?
Answer: The value was “strongest ability to decrease the vRNA and viral progeny particle load”.

Question: And the vRNA synthesis ([9]; 1 μM added at 6 hpi, Vero cells, monitored up to 24 hpi)?
Answer: Its vRNA synthesis is “fully abrogated vRNA synthesis”.

Question: What about the NS5 protein reduction [9, 13] of the same compound?
Answer: The NS5 protein reduction was 89%.

Question: And the “Virus E protein reduction” value [9, 13]?
Answer: The value was 52%.

Question: What about the “Viral E and NS5 protein reduction” value ([9]; 1 μM added at 24 hpi) of the same compound?
Answer: The value was “no significant difference”.

Question: And the vRNA ([9]; 1 μM added at 24 hpi, monitored for additional 12 h)?
Answer: Its vRNA is “no effect on vRNA”.

Question: What about the inhibition at 1 µM ([10]; read-out: Inhibition of negative-sense vRNA synthesis) of the same compound?
Answer: Its inhibition at 1 µM is about 95%.

Question: And the inhibition at 1 µM ([10]; read-out: Inhibition of positive-sense vRNA synthesis)?
Answer: The inhibition at 1 µM was about 93%.

Question: And the RdRp activity [11]?
Answer: The RdRp activity was “directly inhibited RdRp activity in a dose-dependent manner”.

Question: And the “Brain histopathology (H&E)” value ([12]; 1 mg/kg)?
Answer: The value was “brain tissue lesions were similar to those in the ZIKV group”.

Question: What about the “Liver histopathology (H&E)” value ([12]; 1 mg/kg) of the same compound?
Answer: The value was “inflammatory response of the cells was obvious”.

Question: What about the “Reduction of vRNA of brain tissue” value ([12]; 1 mg/kg) of the same compound?
Answer: The value was “not significant difference”.

Question: What about the “Reduction of vRNA of liver” value ([12]; 1 mg/kg) of the same compound?
Answer: The value was “not significant difference”.

Question: What about the Survival rate ([12]; 1 mg/kg intragastric, 14 days) of the same compound?
Answer: Its Survival rate is 33%.

Question: And the “Brain histopathology (H&E)” value ([12]; 5 mg/kg)?
Answer: The value was “significantly reduced the ZIKV-induced inflammatory response”.

Question: What about the “Reduction of vRNA of brain tissue” value ([12]; 5 mg/kg) of the same compound?
Answer: The value was “about one order of magnitude”.

Question: What about the “Reduction of vRNA of liver” value ([12]; 5 mg/kg) of the same compound?
Answer: Its value is “about one and half order of magnitude, respectively”.

Question: What about the Survival rate ([12]; 5 mg/kg intragastric, 14 days) of the same compound?
Answer: The Survival rate was 66%.

Question: What about the “Brain histopathology (H&E)” value ([12]; 10 mg/kg) of the same compound?
Answer: The value was “significantly reduced the ZIKV-induced inflammatory response”.

Question: And the “Reduction of vRNA of brain tissue” value ([12]; 10 mg/kg)?
Answer: Its value is “about three orders of magnitude”.

Question: What about the “Survival (protection against ZIKV infection-induced death)” value ([12]; 10 mg/kg intragastric, 14 days, ZIKV group 100% mortality) of the same compound?
Answer: The value was 83%.

Question: And the “Liver histopathology (H&E)” value ([12]; 10 mg/kg, compared to 5 mg/kg group)?
Answer: The value was “significantly reduced liver damage”.

Question: And the “vRNA levels in blood versus ZIKV group” value ([12]; 1, 3 and 7 dpi)?
Answer: Its value is “one order of magnitude lower”.

Question: What about the Body weight changes ([12]; weight loss from 5 dpi, 0 to 14 dpi) of the same compound?
Answer: The Body weight changes was “recovered until 9 or 10 dpi”.
